Data set [1] can be described thus: folding enthalpy; higher = less favourable; fluorescence melt of hairpins on a sequencing array, two-state fit. The following applies: sodium 0.088 M. Put shortly:
(§1)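 Folding enthalpy and melting temperature come from bootstrapped two-state fits to Cy3 fluorescence of library hairpins carrying annealed Cy3 and quencher oligos on a sequenced MiSeq flow cell. Imaging was done in 50 mM Na-HEPES pH 8.0, 25 mM NaCl, stepping by 2.5 °C up to 60 °C, and signals were normalised to pre-quench Cy3 and to control constructs. Results of four replicates were combined by inverse variance, and fitted temperatures were raised by 9.35 °C to match UV melts.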

Data set [2] in a line: melting temperature; fluorescence melt of hairpins on a sequencing array, two-state fit, raised by 9.35 °C to match UV melts. The following applies: sodium 0.088 M. Put shortly: as §1

For GGCAACGAAAGTTAAGCC ((((((....)))..))), the folding enthalpy in data set [1] was -24 kcal/mol. Besides, in data set [2], the Tm is 45.7 °C.

For GATCCAAACTGGATC ((((((...)))))), the folding enthalpy in data set [1] was -43 kcal/mol. The Tm in data set [2] was 50.4 °C.

With GACTTAGCGAAAGCTGTC (((..(((....)))))), the folding enthalpy in data set [1] was -14.6 kcal/mol. For the same sequence, the Tm in data set [2] stood at 43.8 °C.

For GTGTAAGAAATTACAC ((((((....)))))), the folding enthalpy in data set [1] was -29.2 kcal/mol. Moreover, the Tm in data set [2] was found to be 46.1 °C.

For GGTGAGCGAAAGCTGACC (((.(((....))).))), in data set [1], the folding enthalpy is -37.8 kcal/mol. In addition, the Tm in data set [2] worked out at 55 °C.

GAACATGAAAATGTTC ((((((....)))))): the folding enthalpy in data set [1] was -28.9 kcal/mol. In addition, the Tm in data set [2] stood at 52 °C.

For the sequence GATCCATAGCTGGATC ((((((....)))))), in data set [1], the folding enthalpy is -33.4 kcal/mol. Besides, the Tm in data set [2] is 49.2 °C.

Turning to GATCGGAACTCCGATC ((((((....)))))), in data set [1], the folding enthalpy is -45.1 kcal/mol. Moreover, in data set [2], the Tm stood at 55.2 °C.

For GCTTCCCGAAAGGGAGC (((.(((....)))))), the folding enthalpy in data set [1] is -22.3 kcal/mol. In addition, in data set [2], the Tm is 57.1 °C.

For GCCGCTGGAAACAACGGC ((((.((....)).)))), in data set [1], the folding enthalpy was -37.1 kcal/mol. In addition, the Tm in data set [2] is 54.3 °C.

GAAACCGGAAACGGCTTC (((.(((....))).))): the folding enthalpy in data set [1] is -23.6 kcal/mol. For the same sequence, in data set [2], the Tm amounted to 42 °C.

Take ACAGGGAAACCTGT (((((....))))): the folding enthalpy in data set [1] was -18.8 kcal/mol. The Tm in data set [2] came out at 48.3 °C.

As for GATCTGTACCAGATC ((((((...)))))), the folding enthalpy in data set [1] is -31.9 kcal/mol. The Tm in data set [2] is 49.3 °C.

On to GCGTAGGGAAACTTACGC (((((.(....).))))), for which the folding enthalpy in data set [1] is -39.4 kcal/mol. Also, in data set [2], the Tm worked out at 50.4 °C.

Take GAAGACGAAAGTCGGTTC ((((((....)))..))): the folding enthalpy in data set [1] was -12.8 kcal/mol. The Tm in data set [2] was found to be 34.4 °C.

Consider GGTGGCGAAAGCCATACC ((((((....)))..))), for which, in data set [1], the folding enthalpy was -12 kcal/mol. Besides, the Tm in data set [2] is 45.6 °C.

In the case of GCTGGTCGAAAGACTAGC (((.(((....))).))), the folding enthalpy in data set [1] was -43.2 kcal/mol. Also, the Tm in data set [2] was 57.6 °C.

As to GCGGTGCGAAAGCATTGC ((..(((....)))..)), the folding enthalpy in data set [1] is -22.4 kcal/mol. Moreover, the Tm in data set [2] is 59.2 °C.

Regarding GTATACGAAAGTATGTAC ((((((....)))..))), the folding enthalpy in data set [1] is -12.4 kcal/mol. In data set [2], the Tm was determined as 30.6 °C.

GTCGTAGGAAACTATGGC (.(.(((....))).).): the folding enthalpy in data set [1] is -17.8 kcal/mol. Also, the Tm in data set [2] amounted to 32 °C.

Take GCTCGCGAAAGCGGTAGC ((((((....)))..))): in data set [1], the folding enthalpy is -15.4 kcal/mol. Moreover, the Tm in data set [2] came to 51 °C.

As for GGACTAGGAAACTGGTCC ((((.((....)).)))), the folding enthalpy in data set [1] is -41.6 kcal/mol. Moreover, in data set [2], the Tm came out at 50.9 °C.

Regarding GCAACGCGAAAGCGCAGC ((..(((....)))..)), the folding enthalpy in data set [1] was -11.7 kcal/mol. In data set [2], the Tm turned out to be 48.1 °C.

Consider GCTTGCGAAAGCACTAGC ((((((....)))..))), for which, in data set [1], the folding enthalpy was -12.7 kcal/mol. The Tm in data set [2] stood at 33.8 °C.

In the case of GGAGGCGAAAGCCGTCC ((((((....))).))), the folding enthalpy in data set [1] was -9.55 kcal/mol. Besides, the Tm in data set [2] stood at 52.9 °C.

Regarding GATTCGGGAAACCGGATC (((.(((....))).))), the folding enthalpy in data set [1] was -39.6 kcal/mol. Further, the Tm in data set [2] stood at 49.3 °C.

Consider GCTTCGCGAAAGCTATGC ((.(.((....)).).)), for which the folding enthalpy in data set [1] was -13.4 kcal/mol. Further, the Tm in data set [2] worked out at 43.5 °C.

GCGAACGAAAGTTTTCGC ((((((....)))..))): the folding enthalpy in data set [1] is -26.6 kcal/mol. Besides, the Tm in data set [2] turned out to be 44.1 °C.

For the sequence GAGCTGGGAAACCGGCTC ((((.((....)).)))), the folding enthalpy in data set [1] is -38.5 kcal/mol. The Tm in data set [2] was 59.2 °C.

Consider GGTCTTGGAAACAAAACC (((.(((....))).))), for which the folding enthalpy in data set [1] was -14.5 kcal/mol. Moreover, in data set [2], the Tm was found to be 29.6 °C.

On to GAACACCCGAAAGGGTTC (((..(((....)))))), for which the folding enthalpy in data set [1] was -8.81 kcal/mol. Besides, the Tm in data set [2] is 30.7 °C.

With GGATCCGGAAACAGATCC (((((.(....).))))), the folding enthalpy in data set [1] is -33.1 kcal/mol. Moreover, the Tm in data set [2] is 41.6 °C.

For the sequence GTGCGACGAAAGTCCAC (((.(((....)))))), the folding enthalpy in data set [1] is -29.4 kcal/mol. In data set [2], the Tm was 52 °C.

Regarding GCTTACGGAAACGTAAAC (.(((((....))))).), the folding enthalpy in data set [1] is -17.9 kcal/mol. For the same sequence, in data set [2], the Tm worked out at 33.3 °C.

As for GCGCATGCGAAAGCACGC (((..(((....)))))), the folding enthalpy in data set [1] was -13.7 kcal/mol. The Tm in data set [2] is 54.6 °C.

For the sequence GCGAGCGAAAGCTGCGC ((((((....))).))), the folding enthalpy in data set [1] was -21.8 kcal/mol. Moreover, in data set [2], the Tm was determined as 68.9 °C.
